The source of these data is article PMC8717895 (Neuro-oncology Advances, 2021).

Experiment [1] concerns newly diagnosed DIPG. In words: Survival outcomes, stratum A. The format is in vivo, human. The procedure, abridged: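 Dosing began with conformal RT (1.8-Gy fractions daily, 5 days/week, 54 Gy) and continued without break. PFS ran from therapy start to progression or death; OS ran from diagnosis to death. Kaplan–Meier estimates; log-rank versus age-matched institutional DIPG cohort (1992–2011).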

In experiment [2] the test system is human glioma xenograft (U87MG). The settings on record: after 9 days of dosing at 50 mg/kg BID, ref Crenolanib Investigator's Brochure, AROG Pharmaceuticals, LLC, 2011; cited from earlier work.

Consider `CC1(COc2ccc3c(c2)ncn3-c2ccc3cccc(N4CCC(N)CC4)c3n2)COC1` [crenolanib], for which, in experiment [1] (all patients in stratum A), the “1-year OS estimate” value is 43.3% ± 8.7%, the “1-year PFS estimate” value is 17.8% ± 7.2%, the “2-year OS estimate” value is on record as 20.0% ± 6.8% and the “6-month PFS estimate” value is reported as 74.9% ± 8.2%. For the same molecule, in experiment [1] (stratum A, log-rank P = .99), the “OS distributions versus historical cohort of newly diagnosed DIPG (n = 189)” value is recorded as “no significant difference”. The “inhibition of xenograft growth” value in experiment [2] is 47%.
